{
  "source": "paper PMC9322249",
  "about": "(Journal of Food and Drug Analysis, 2017)",
  "data": [
    {"test_system": "not listed separately", "test": "Thiobarbituric acid reactive substances", "conditions": "BHTE units; X = EO or compound", "in_short": "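TBARS formation by oxidation measured in soybean lecithin homogenate as lipid-rich medium, by a published method, in triplicate. Values are expressed as μmol BHTE/mL EO, mean ± SD, with ANOVA/Tukey's HSD (p < 0.05).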", "values": [
      {"smiles": "C=C(C)[C@H]1CC=C(C)CC1", "note": "[limonene]", "TBARS": "N/D (Activity lower than 0.05 units at a maximum assay concentration of 100 mM)"},
      {"smiles": "C=CC(C)(O)CCC=C(C)C", "note": "(stereo not shown) [linalool]", "TBARS": "N/D (Activity lower than 0.05 units at a maximum assay concentration of 100 mM)"},
      {"smiles": "Cc1ccc(C(C)C)cc1", "note": "[p-cymene]", "TBARS": "N/D (Activity lower than 0.05 units at a maximum assay concentration of 100 mM)"},
      {"smiles": "Cc1ccc(C(C)C)c(O)c1", "note": "[thymol]", "TBARS": "869.4 ± 255.2 μmol BHTE/mL X"}
    ]},
    {"target": "T1, lipoxygenase (LOX) (linoleate:oxygen oxidoreductase, EC 1.13.11.12) (Glycine max, UniProt P08170)", "T1 sequence (P08170 1-839)": "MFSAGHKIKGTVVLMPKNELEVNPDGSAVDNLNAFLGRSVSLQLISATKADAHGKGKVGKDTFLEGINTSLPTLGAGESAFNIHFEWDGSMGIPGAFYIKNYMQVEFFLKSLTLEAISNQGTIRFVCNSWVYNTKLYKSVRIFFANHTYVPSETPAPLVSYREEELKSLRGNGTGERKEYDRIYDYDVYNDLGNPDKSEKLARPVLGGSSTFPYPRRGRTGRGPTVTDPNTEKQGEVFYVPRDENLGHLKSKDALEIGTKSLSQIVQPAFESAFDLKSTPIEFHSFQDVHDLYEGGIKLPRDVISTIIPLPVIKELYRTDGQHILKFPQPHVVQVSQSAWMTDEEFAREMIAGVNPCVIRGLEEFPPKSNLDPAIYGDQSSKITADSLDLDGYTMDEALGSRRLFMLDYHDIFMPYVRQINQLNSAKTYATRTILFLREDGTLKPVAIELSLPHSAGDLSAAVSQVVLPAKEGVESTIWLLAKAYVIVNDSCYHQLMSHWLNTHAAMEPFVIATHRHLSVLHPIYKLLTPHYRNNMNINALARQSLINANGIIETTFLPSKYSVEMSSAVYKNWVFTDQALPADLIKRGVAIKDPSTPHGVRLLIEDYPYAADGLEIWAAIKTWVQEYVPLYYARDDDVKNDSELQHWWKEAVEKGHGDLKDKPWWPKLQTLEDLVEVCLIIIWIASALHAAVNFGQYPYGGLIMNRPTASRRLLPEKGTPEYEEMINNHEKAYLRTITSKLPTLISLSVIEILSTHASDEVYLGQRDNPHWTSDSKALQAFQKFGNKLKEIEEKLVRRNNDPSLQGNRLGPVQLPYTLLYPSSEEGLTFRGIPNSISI", "test": "Lipoxygenase", "format": "biochemical, Glycine max (soybean)", "conditions": "soybean LOX, linoleic acid substrate, 25 °C; mean ± SD", "values": [
      {"smiles": "C=C(C)[C@H]1CC=C(C)CC1", "note": "[limonene]", "LOX inhibitory activity, IC50 of main commercially available compounds": "58 ± 5 μL (Compound)/L"},
      {"smiles": "C=CC(C)(O)CCC=C(C)C", "note": "(stereo not shown) [linalool]", "LOX inhibitory activity, IC50 of main commercially available compounds": "599 ± 8 μL (Compound)/L"},
      {"smiles": "Cc1ccc(C(C)C)cc1", "note": "[p-cymene]", "LOX inhibitory activity, IC50 of main commercially available compounds": "79 ± 5 μL (Compound)/L"},
      {"smiles": "Cc1ccc(C(C)C)c(O)c1", "note": "[thymol]", "LOX inhibitory activity, IC50 of main commercially available compounds": "23 ± 2 μL (Compound)/L"}
    ]},
    {"test_system": "not listed separately", "test": "Oxygen radical absorption capacity", "conditions": "TEAC units; X = EO or compound", "in_short": "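Peroxyl radical (ROO) scavenging by the oils and individual components, following a published ORAC method, in triplicate. Data are mean ± SD, with significance by ANOVA/Tukey's HSD (p < 0.05).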", "values": [
      {"smiles": "C=C(C)[C@H]1CC=C(C)CC1", "note": "[limonene]", "ORAC": "0.8 ± 0.1 μmol TE/μL X"},
      {"smiles": "C=CC(C)(O)CCC=C(C)C", "note": "(stereo not shown) [linalool]", "ORAC": "1.9 ± 0.1 μmol TE/μL X"},
      {"smiles": "Cc1ccc(C(C)C)cc1", "note": "[p-cymene]", "ORAC": "N/D (Activity lower than 0.05 units at a maximum assay concentration of 100 mM)"},
      {"smiles": "Cc1ccc(C(C)C)c(O)c1", "note": "[thymol]", "ORAC": "2.1 ± 0.1 μmol TE/μL X"}
    ]},
    {"test_system": "not listed separately", "test": "Chelating power", "conditions": "not given", "in_short": "(§1)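 Ferrous ion chelation by essential oils and their major components, by a published method, in triplicate. Results are expressed as EDTA equivalents per volume of EO, mean ± SD, with ANOVA/Tukey's HSD (p < 0.05).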", "values": [
      {"smiles": "C=CC(C)(O)CCC=C(C)C", "note": "(stereo not shown) [linalool]", "Chelating power (ChP), result in words": "high ChP"},
      {"smiles": "Cc1ccc(C(C)C)cc1", "note": "[p-cymene]", "Chelating power (ChP), result in words": "high chelating activity"},
      {"smiles": "Cc1ccc(C(C)C)c(O)c1", "note": "[thymol]", "Chelating power (ChP), result in words": "do not show any ChP"}
    ]},
    {"test_system": "not listed separately", "test": "Chelating power", "conditions": "EDTAE units; X = EO or compound", "in_short": "as §1", "values": [
      {"smiles": "C=C(C)[C@H]1CC=C(C)CC1", "note": "[limonene]", "ChP": "36.7 ± 2.3 μmol EDTAE/mL X"},
      {"smiles": "C=CC(C)(O)CCC=C(C)C", "note": "(stereo not shown) [linalool]", "ChP": "541.6 ± 32.7 μmol EDTAE/mL X"},
      {"smiles": "Cc1ccc(C(C)C)cc1", "note": "[p-cymene]", "ChP": "124.7 ± 9.8 μmol EDTAE/mL X"},
      {"smiles": "Cc1ccc(C(C)C)c(O)c1", "note": "[thymol]", "ChP": "N/D (Activity lower than 0.05 units at a maximum assay concentration of 100 mM)"}
    ]},
    {"test_system": "not listed separately", "test": "DPPH radical scavenging capacity", "conditions": "TEAC units; X = EO or compound", "in_short": "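DPPH radical scavenging by essential oils and individual components, by a published method, in triplicate. Values are expressed as μmol TE/mL EO and given as mean ± SD, with ANOVA/Tukey's HSD at p < 0.05.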", "values": [
      {"smiles": "C=C(C)[C@H]1CC=C(C)CC1", "note": "[limonene]", "DPPH": "N/D (Activity lower than 0.05 units at a maximum assay concentration of 100 mM)"},
      {"smiles": "C=CC(C)(O)CCC=C(C)C", "note": "(stereo not shown) [linalool]", "DPPH": "N/D (Activity lower than 0.05 units at a maximum assay concentration of 100 mM)"},
      {"smiles": "Cc1ccc(C(C)C)cc1", "note": "[p-cymene]", "DPPH": "N/D (Activity lower than 0.05 units at a maximum assay concentration of 100 mM)"},
      {"smiles": "Cc1ccc(C(C)C)c(O)c1", "note": "[thymol]", "DPPH": "34.9 ± 2.1 μmol TE/mL X"}
    ]},
    {"test_system": "not listed separately", "test": "Reducing power", "conditions": "AAE units; X = EO or compound", "in_short": "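Reduction of potassium ferricyanide by the oils and individual components, by a published method, in triplicate. Results are reported as ascorbic acid equivalents per volume of EO, mean ± SD, with ANOVA/Tukey's HSD (p < 0.05).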", "values": [
      {"smiles": "C=C(C)[C@H]1CC=C(C)CC1", "note": "[limonene]", "RdP": "N/D (Activity lower than 0.05 units at a maximum assay concentration of 100 mM)"},
      {"smiles": "C=CC(C)(O)CCC=C(C)C", "note": "(stereo not shown) [linalool]", "RdP": "N/D (Activity lower than 0.05 units at a maximum assay concentration of 100 mM)"},
      {"smiles": "Cc1ccc(C(C)C)cc1", "note": "[p-cymene]", "RdP": "N/D (Activity lower than 0.05 units at a maximum assay concentration of 100 mM)"},
      {"smiles": "Cc1ccc(C(C)C)c(O)c1", "note": "[thymol]", "RdP": "3353.9 ± 133.4 μmol AAE/L X"}
    ]},
    {"test_system": "not listed separately", "test": "ABTS radical cation bleaching assay", "conditions": "TEAC units; X = EO or compound", "in_short": "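ABTS radical cation (ABTS•+) bleaching by essential oils and their individual components, run in triplicate by a published method. Results are given as mean ± SD, compared by ANOVA with Tukey's HSD (p < 0.05).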", "units": {"ABTS": "μmol TE/mL X"}, "values": [
      {"smiles": "C=C(C)[C@H]1CC=C(C)CC1", "note": "[limonene]", "ABTS": "3.6 ± 0.2"},
      {"smiles": "C=CC(C)(O)CCC=C(C)C", "note": "(stereo not shown) [linalool]", "ABTS": "0.4 ± 0.0"},
      {"smiles": "Cc1ccc(C(C)C)cc1", "note": "[p-cymene]", "ABTS": "0.6 ± 0.0"},
      {"smiles": "Cc1ccc(C(C)C)c(O)c1", "note": "[thymol]", "ABTS": "6897.1 ± 225.0"}
    ]}
  ]
}
